{"source": "ChEMBL document CHEMBL4390675", "about": "“Dopamine D4 Receptor-Selective Compounds Reveal Structure-Activity Relationships that Engender Agonist Efficacy” (J Med Chem, 2019)", "key": {"D(3) dopamine receptor [1]": {"target": "T1, D(3) dopamine receptor (Homo sapiens, UniProt P35462)", "T1 sequence (P35462 whole entry)": "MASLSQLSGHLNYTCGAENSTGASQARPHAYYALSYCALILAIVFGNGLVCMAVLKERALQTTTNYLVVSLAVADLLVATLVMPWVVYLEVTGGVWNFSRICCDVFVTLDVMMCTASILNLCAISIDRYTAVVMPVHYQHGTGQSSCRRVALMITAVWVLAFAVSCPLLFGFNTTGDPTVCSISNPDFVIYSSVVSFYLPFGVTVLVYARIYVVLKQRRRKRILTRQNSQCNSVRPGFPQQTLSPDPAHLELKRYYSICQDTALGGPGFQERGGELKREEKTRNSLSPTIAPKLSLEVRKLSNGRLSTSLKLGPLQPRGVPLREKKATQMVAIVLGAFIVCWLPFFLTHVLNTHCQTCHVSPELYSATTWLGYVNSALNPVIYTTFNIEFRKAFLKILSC", "experiment": "Displacement of [3H]N-methylspiperone from human D3 receptor expressed in HEK293 cell membranes measured after 60 mins by scintillation counting method", "in_short": "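HEK293 cells stably expressing human D3R; membranes in EBSS buffer pH 7.4, stored at −80 °C. 20 μg protein/well with 0.4 nM [3H]N-methylspiperone (final), half-log dilutions in 30% DMSO, in triplicate. 60 min at room temperature, then GF/B filtration. Nonspecific binding with 10 μM (+)-butaclamol.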"}, "D(4) dopamine receptor [2]": {"target": "T2, D(4) dopamine receptor (Homo sapiens, UniProt P21917)", "T2 sequence (P21917 whole entry)": "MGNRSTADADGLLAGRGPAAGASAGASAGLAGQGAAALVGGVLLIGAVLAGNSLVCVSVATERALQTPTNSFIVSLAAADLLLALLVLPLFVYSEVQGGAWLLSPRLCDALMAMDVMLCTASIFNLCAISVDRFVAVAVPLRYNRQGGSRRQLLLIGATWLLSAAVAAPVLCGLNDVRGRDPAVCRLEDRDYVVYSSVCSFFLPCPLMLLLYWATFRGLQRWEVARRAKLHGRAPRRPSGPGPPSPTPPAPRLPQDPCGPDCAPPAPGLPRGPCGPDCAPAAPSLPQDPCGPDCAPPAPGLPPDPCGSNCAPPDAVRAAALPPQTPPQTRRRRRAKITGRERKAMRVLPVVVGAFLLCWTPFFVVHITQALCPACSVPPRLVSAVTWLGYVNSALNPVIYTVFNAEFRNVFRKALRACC", "experiment": "Displacement of [3H]N-methylspiperone from human D4.4 receptor expressed in HEK293 cell membranes measured after 60 mins by scintillation counting method", "in_short": "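Frozen HEK293 membranes stably expressing human D4.4R (30 μg/well) in EBSS-bicarbonate buffer, pH 7.4, were incubated with 0.4 nM [3H]N-methylspiperone and half-log compound dilutions (30% DMSO vehicle) for 60 min at room temperature. Nonspecific binding was defined by 10 μM (+)-butaclamol. Samples were filtered on GF/B filters and counted by scintillation.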"}, "D(3) dopamine receptor [3]": {"target": "T1, D(3) dopamine receptor", "experiment": "Displacement of [3H](R)-(+)-7-OH-DPAT from human D3 receptor expressed in HEK293 cell membranes measured after 90 mins by scintillation counting method", "in_short": "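Fresh HEK293 hD3R membranes (40 μg/well) in 50 mM Tris, 10 mM MgCl2, 1 mM EDTA, pH 7.4 were incubated with 0.5 nM [3H]-(R)-(+)-7-OH-DPAT and half-log compound dilutions in 30% DMSO for 90 min at room temperature. Nonspecific binding was defined with 10 μM (+)-butaclamol. Samples were filtered on PEI-soaked GF/B filters and counted by scintillation.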"}, "D(4) dopamine receptor [4]": {"target": "T2, D(4) dopamine receptor", "experiment": "Displacement of [3H](R)-(+)-7-OH-DPAT from human D4.4 receptor expressed in HEK293 cell membranes measured after 90 mins by scintillation counting method", "in_short": "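HEK293 cells stably expressing human D4.4R; membranes used fresh in 50 mM Tris, 10 mM MgCl2, 1 mM EDTA, pH 7.4. 60 μg protein/well with 3 nM [3H]-(R)-(+)-7-OH-DPAT (final), half-log dilutions in 30% DMSO, in triplicate. 90 min at room temperature, then GF/B filtration. Nonspecific binding with 10 μM (+)-butaclamol.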"}, "D(2) dopamine receptor [5]": {"target": "T3, D(2) dopamine receptor (Homo sapiens, UniProt P14416)", "T3 sequence (P14416 whole entry)": "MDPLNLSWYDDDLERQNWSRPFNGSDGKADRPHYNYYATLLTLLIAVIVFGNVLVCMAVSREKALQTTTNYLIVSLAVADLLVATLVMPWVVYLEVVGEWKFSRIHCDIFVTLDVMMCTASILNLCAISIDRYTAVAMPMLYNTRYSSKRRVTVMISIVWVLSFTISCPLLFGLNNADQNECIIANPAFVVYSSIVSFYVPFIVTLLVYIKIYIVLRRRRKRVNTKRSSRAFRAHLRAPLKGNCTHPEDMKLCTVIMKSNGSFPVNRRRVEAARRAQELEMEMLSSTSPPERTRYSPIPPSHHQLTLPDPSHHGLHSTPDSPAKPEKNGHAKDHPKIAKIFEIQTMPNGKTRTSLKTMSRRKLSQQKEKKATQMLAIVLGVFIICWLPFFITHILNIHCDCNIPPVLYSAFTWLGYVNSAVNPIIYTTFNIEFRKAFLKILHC", "experiment": "Agonist activity at human D2L receptor expressed in CHOK1 cells assessed as inhibition of forskolin-induced cAMP accumulation measured after 30 mins by Eu-cAMP tracer based TR-FRET assay relative to dopamine", "type": "cell-based", "details": "0.5 h"}, "[6]": {"target": "T4, D(4) dopamine receptor (Homo sapiens) (UniProt P21917)", "T4 sequence (whole entry)": "T2 sequence (P21917 whole entry)", "experiment": "Agonist activity at human D4 receptor expressed in CHOK1 cells assessed as inhibition of forskolin-induced cAMP accumulation measured after 30 mins by Eu-cAMP tracer based TR-FRET assay relative to dopamine", "type": "functional, cell-based", "in_short": "(§1)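 LANCE Ultra TR-FRET cAMP assay in CHO-K1 cells stably expressing human D2R long isoform or D4R. Cells were plated in HBSS/5 mM HEPES/0.2 μM metabisulfite, then immediately given compound plus forskolin (10 μM final) for 30 min at room temperature. Eu-cAMP tracer and ULight-anti-cAMP were added for 2 h in the dark. Values are % of maximal dopamine signal, nonlinear regression of triplicate runs, n = 3–4.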"}, "D(4) dopamine receptor [7]": {"target": "T2, D(4) dopamine receptor", "experiment": "Agonist activity at human D4 receptor expressed in CHOK1 cells assessed as inhibition of forskolin-induced cAMP accumulation measured after 30 mins by Eu-cAMP tracer based TR-FRET assay", "type": "functional, cell-based", "details": "read-out: EC50", "in_short": "as §1"}, "[8]": {"target": "T4, D(4) dopamine receptor (Homo sapiens)", "experiment": "Antagonist activity at human D4 receptor expressed in CHOK1 cells assessed as suppression of dopamine-induced inhibition of forskolin-stimulated cAMP accumulation measured after 30 mins by Eu-cAMP tracer based TR-FRET assay relative to dopamine", "type": "functional, cell-based", "parameters": "concentration or dose not given beside the values"}, "D(4) dopamine receptor [9]": {"target": "T2, D(4) dopamine receptor", "experiment": "Antagonist activity at human D4 receptor expressed in CHOK1 cells assessed as suppression of dopamine-induced inhibition of forskolin-stimulated cAMP accumulation measured after 30 mins by Eu-cAMP tracer based TR-FRET assay", "type": "functional, cell-based"}, "D(2) dopamine receptor [10]": {"target": "T3, D(2) dopamine receptor", "experiment": "Agonist activity at human D2L receptor expressed in CHOK1 cells assessed as induction of beta-arrestin recruitment measured after 90 mins by luminescence assay relative to control", "type": "cell-based", "in_short": "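PathHunter enzyme-complementation assay in CHO-K1 cells stably expressing human D2R long isoform, seeded 2625 cells/well and incubated overnight. Compounds diluted in PBS with 0.2 μM sodium metabisulfite, tested at multiple concentrations, 90 min at 37 °C. Detection reagent then 45–60 min at room temperature, luminescence read. Normalized to maximal dopamine response. Nonlinear regression of triplicate runs, n = 3–4.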"}, "D(3) dopamine receptor [11]": {"target": "T1, D(3) dopamine receptor", "experiment": "Agonist activity at human D3 receptor expressed in CHOK1 cells assessed as induction of beta-arrestin recruitment measured after 90 mins by luminescence assay relative to control", "type": "cell-based", "in_short": "(§2)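 PathHunter enzyme-complementation assay in CHO-K1 cells stably expressing human D2R long isoform, D3R or D4R, seeded overnight in Ham's F12/10% FBS. Compounds were diluted in PBS with 0.2 μM sodium metabisulfite and applied at multiple concentrations for 90 min at 37 °C. Detection reagent was added for 45–60 min at room temperature, then luminescence was read. Values are % of maximal dopamine response, from nonlinear regression of triplicate runs, mean ± SEM, n = 3–4.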"}, "D(3) dopamine receptor [12]": {"target": "T1, D(3) dopamine receptor", "experiment": "Agonist activity at human D3 receptor expressed in CHOK1 cells assessed as induction of beta-arrestin recruitment measured after 90 mins by luminescence assay", "type": "cell-based", "details": "read-out: EC50", "in_short": "as §2"}, "D(3) dopamine receptor [13]": {"target": "T1, D(3) dopamine receptor", "experiment": "Antagonist activity at human D3 receptor expressed in CHOK1 cells assessed as inhibition of dopamine-induced beta-arrestin recruitment measured after 90 mins by luminescence assay relative to control", "type": "cell-based", "in_short": "(§3)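 Antagonist-mode PathHunter β-arrestin assay in CHO-K1 cells stably expressing human D2R long isoform or D3R, seeded overnight. Compound dilutions in PBS with 0.2 μM metabisulfite were co-incubated with an EC80 dopamine concentration for 90 min at 37 °C. Detection reagent was added for 45–60 min at room temperature, then luminescence was read. Values are % of dopamine EC80 response, from nonlinear regression of triplicate runs, n = 3–4.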"}, "D(3) dopamine receptor [14]": {"target": "T1, D(3) dopamine receptor", "experiment": "Antagonist activity at human D3 receptor expressed in CHOK1 cells assessed as inhibition of dopamine-induced beta-arrestin recruitment measured after 90 mins by luminescence assay", "type": "cell-based", "details": "read-out: IC50", "in_short": "as §3"}, "[15]": {"target": "T4, D(4) dopamine receptor (Homo sapiens)", "experiment": "Agonist activity at human D4 receptor expressed in CHOK1 cells assessed as induction of beta-arrestin recruitment measured after 90 mins by luminescence assay relative to control", "type": "cell-based", "in_short": "as §2"}, "D(4) dopamine receptor [16]": {"target": "T2, D(4) dopamine receptor", "experiment": "Agonist activity at human D4 receptor expressed in CHOK1 cells assessed as induction of beta-arrestin recruitment measured after 90 mins by luminescence assay", "type": "cell-based", "details": "read-out: EC50", "in_short": "as §2"}, "[17]": {"target": "T4, D(4) dopamine receptor (Homo sapiens)", "experiment": "Antagonist activity at human D4 receptor expressed in CHOK1 cells assessed as inhibition of dopamine-induced beta-arrestin recruitment measured after 90 mins by luminescence assay relative to control", "type": "cell-based", "parameters": "concentration or dose not given beside the values"}, "D(4) dopamine receptor [18]": {"target": "T2, D(4) dopamine receptor", "experiment": "Antagonist activity at human D4 receptor expressed in CHOK1 cells assessed as inhibition of dopamine-induced beta-arrestin recruitment measured after 90 mins by luminescence assay", "type": "cell-based", "details": "read-out: IC50"}, "[19]": {"target": "D(1A) dopamine receptor (Homo sapiens) (UniProt P21728)", "sequence (P21728 whole entry)": "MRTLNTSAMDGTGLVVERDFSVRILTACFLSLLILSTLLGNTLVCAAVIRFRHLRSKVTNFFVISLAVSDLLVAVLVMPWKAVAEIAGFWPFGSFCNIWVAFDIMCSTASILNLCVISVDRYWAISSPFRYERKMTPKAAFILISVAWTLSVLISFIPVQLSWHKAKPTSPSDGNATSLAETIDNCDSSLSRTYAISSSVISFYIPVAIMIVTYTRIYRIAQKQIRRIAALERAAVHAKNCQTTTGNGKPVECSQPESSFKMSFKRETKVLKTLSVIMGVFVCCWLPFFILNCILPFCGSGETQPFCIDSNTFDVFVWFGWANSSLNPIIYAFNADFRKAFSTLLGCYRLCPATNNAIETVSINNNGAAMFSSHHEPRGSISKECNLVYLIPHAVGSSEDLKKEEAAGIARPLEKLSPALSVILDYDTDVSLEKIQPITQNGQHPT", "experiment": "Agonist activity at D1 receptor (unknown origin) stably expressed in CHOK1 cells assessed as induction of beta-arrestin recruitment measured after 90 mins by luminescence assay", "type": "cell-based"}, "[20]": {"target": "D(1B) dopamine receptor (Homo sapiens) (UniProt P21918)", "sequence (P21918 whole entry)": "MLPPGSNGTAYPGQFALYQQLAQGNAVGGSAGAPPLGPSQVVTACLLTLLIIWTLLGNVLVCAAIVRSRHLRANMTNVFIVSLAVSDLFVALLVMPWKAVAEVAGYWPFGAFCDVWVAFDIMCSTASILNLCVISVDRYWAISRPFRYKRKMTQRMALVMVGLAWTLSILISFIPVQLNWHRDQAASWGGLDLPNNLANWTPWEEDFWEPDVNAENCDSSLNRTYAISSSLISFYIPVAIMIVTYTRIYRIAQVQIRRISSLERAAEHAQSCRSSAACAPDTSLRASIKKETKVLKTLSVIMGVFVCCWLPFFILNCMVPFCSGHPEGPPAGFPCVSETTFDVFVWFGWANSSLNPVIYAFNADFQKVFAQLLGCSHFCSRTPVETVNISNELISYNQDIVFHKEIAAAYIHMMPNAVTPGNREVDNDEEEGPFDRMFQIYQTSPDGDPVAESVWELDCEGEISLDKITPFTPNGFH", "experiment": "Agonist activity at D5 receptor (unknown origin) stably expressed in CHOK1 cells assessed as induction of beta-arrestin recruitment measured after 90 mins by luminescence assay", "type": "cell-based"}, "[21]": {"target": "D(1A) dopamine receptor (Homo sapiens) (UniProt P21728)", "experiment": "Antagonist activity at D1 receptor (unknown origin) stably expressed in CHOK1 cells assessed as inhibition of dopamine-induced beta-arrestin recruitment measured after 90 mins by luminescence assay", "type": "cell-based"}, "[22]": {"target": "D(1B) dopamine receptor (Homo sapiens) (UniProt P21918)", "experiment": "Antagonist activity at D5 receptor (unknown origin) stably expressed in CHOK1 cells assessed as inhibition of dopamine-induced beta-arrestin recruitment measured after 90 mins by luminescence assay", "type": "cell-based"}}, "note": "Active and inactive are the calls of the source. The rule behind the calls is not given here."}
{"smiles": "Cc1cccc(NC(=O)CN2CCN(c3ncccn3)CC2)c1", "values": [{"measurement": "Ki", "setting": "D(3) dopamine receptor [1]", "value": "> 10000", "unit": "nM"}, {"measurement": "Ki", "setting": "D(4) dopamine receptor [2]", "value": 318, "unit": "nM"}, {"measurement": "Ki", "setting": "D(3) dopamine receptor [3]", "value": 5990, "unit": "nM"}, {"measurement": "Ki", "setting": "D(4) dopamine receptor [4]", "value": 5.66, "unit": "nM"}, {"measurement": "Emax", "setting": "D(2) dopamine receptor [5]", "value": 54.4, "unit": "%"}, {"measurement": "Emax", "setting": "[6]", "value": 64.6, "unit": "%"}, {"measurement": "EC50", "setting": "D(4) dopamine receptor [7]", "value": 3.4, "unit": "nM"}, {"measurement": "inhibition", "setting": "[8]", "value": 45, "unit": "%"}, {"measurement": "IC50", "setting": "D(4) dopamine receptor [9]", "value": 463, "unit": "nM"}, {"measurement": "Emax", "setting": "D(2) dopamine receptor [10]", "value": 39.6, "unit": "%"}, {"measurement": "Emax", "setting": "D(3) dopamine receptor [11]", "value": 58.4, "unit": "%"}, {"measurement": "EC50", "setting": "D(3) dopamine receptor [12]", "value": 5580, "unit": "nM"}, {"measurement": "inhibition", "setting": "D(3) dopamine receptor [13]", "value": "inactive"}, {"measurement": "IC50", "setting": "D(3) dopamine receptor [14]", "value": "> 100000", "unit": "nM"}, {"measurement": "Emax", "setting": "[15]", "value": 24.7, "unit": "%"}, {"measurement": "EC50", "setting": "D(4) dopamine receptor [16]", "value": 278, "unit": "nM"}, {"measurement": "inhibition", "setting": "[17]", "value": 80.6, "unit": "%"}, {"measurement": "IC50", "setting": "D(4) dopamine receptor [18]", "value": 197, "unit": "nM"}, {"measurement": "Activity", "setting": "[19]", "value": "inactive"}, {"measurement": "Activity", "setting": "[20]", "value": "inactive"}, {"measurement": "inhibition", "setting": "[21]", "value": "inactive"}, {"measurement": "inhibition", "setting": "[22]", "value": "inactive"}]}
